{"source": "ChEMBL document CHEMBL1124798", "about": "“Design of peptidomimetic delta opioid receptor antagonists using the message-address concept” (J Med Chem, 1990)"}
{"target": "Mu-type opioid receptor (Cavia porcellus) (UniProt P97266)", "sequence (P97266 whole entry)": "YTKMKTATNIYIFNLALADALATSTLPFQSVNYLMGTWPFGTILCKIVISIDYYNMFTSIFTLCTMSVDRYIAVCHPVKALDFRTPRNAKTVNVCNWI", "assay": "Antagonist potency was determined as the ratio of [antagonist] to (IC50 ratio-1) for Opioid receptor mu 1", "assay_type": "functional", "conditions": "not given", "summary_of_the_method": "(§1)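 Ke (nM) = [antagonist]/(IC50 ratio − 1). IC50 ratio is agonist IC50 with antagonist over the control IC50 in the same preparation. Antagonist preincubated 15 min. Agonists: DADLE in mouse vas deferens (δ); morphine (μ) and ethylketazocine (κ) in guinea pig ileum. n ≥ 3.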", "units": {"Ke": "nM"}}
{"molecule": "Oc1ccc2[nH]c3c(c2c1)C[C@@]1(O)[C@H]2Cc4ccc(O)c5c4[C@@]1(CCN2CC1CC1)[C@H]3O5", "Ke": 19}
{"molecule": "Oc1ccc2c3c1O[C@H]1c4[nH]c5cc(F)ccc5c4C[C@@]4(O)[C@@H](C2)N(CC2CC2)CC[C@]314", "Ke": "> 125"}
{"target": "Kappa-type opioid receptor (Cavia porcellus) (UniProt P41144)", "sequence (P41144 whole entry)": "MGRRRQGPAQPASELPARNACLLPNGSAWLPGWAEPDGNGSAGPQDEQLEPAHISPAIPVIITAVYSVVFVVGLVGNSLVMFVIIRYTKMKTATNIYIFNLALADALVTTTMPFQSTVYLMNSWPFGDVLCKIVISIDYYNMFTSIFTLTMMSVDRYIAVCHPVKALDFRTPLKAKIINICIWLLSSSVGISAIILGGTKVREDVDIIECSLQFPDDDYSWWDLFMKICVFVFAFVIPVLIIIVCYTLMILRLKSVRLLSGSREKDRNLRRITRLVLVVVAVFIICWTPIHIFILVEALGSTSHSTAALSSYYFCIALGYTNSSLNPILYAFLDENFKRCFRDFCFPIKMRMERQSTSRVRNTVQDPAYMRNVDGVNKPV", "assay": "Opioid receptor kappa 1 antagonistic activity was measured by the displacement of ethylketazocine in the guinea pig ileum at a concentration of 100 nM", "assay_type": "functional, tissue-based", "conditions": "not given", "summary_of_the_method": "(§2)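 Guinea pig ileum. Antagonist (nM, as stated on line) incubated 15 min before testing. Agonists: morphine (μ) and ethylketazocine (κ).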"}
{"molecule": "Oc1ccc2[nH]c3c(c2c1)C[C@@]1(O)[C@H]2Cc4ccc(O)c5c4[C@@]1(CCN2CC1CC1)[C@H]3O5", "IC50 ratio": 3.1}
{"molecule": "Oc1ccc2c3c1O[C@H]1c4[nH]c5cc(F)ccc5c4C[C@@]4(O)[C@@H](C2)N(CC2CC2)CC[C@]314", "IC50 ratio": 1.6}
{"target": "Delta-type opioid receptor (Mus musculus) (UniProt P32300)", "sequence (P32300 whole entry)": "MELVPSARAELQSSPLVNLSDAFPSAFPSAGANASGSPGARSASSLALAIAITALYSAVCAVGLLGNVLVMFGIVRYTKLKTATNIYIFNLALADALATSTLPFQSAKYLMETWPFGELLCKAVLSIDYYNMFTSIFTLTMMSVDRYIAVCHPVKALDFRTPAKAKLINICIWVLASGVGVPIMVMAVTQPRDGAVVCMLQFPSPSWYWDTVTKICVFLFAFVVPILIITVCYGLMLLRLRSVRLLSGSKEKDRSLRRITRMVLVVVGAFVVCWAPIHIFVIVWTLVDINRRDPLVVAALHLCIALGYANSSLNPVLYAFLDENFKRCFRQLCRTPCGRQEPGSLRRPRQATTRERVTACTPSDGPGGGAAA", "assay": "Antagonist potency was determined as the ratio of [antagonist] to (IC50 ratio-1) for opioid receptor delta 1", "assay_type": "functional", "conditions": "not given", "summary_of_the_method": "as §1", "units": {"Ke": "nM"}}
{"molecule": "Oc1ccc2[nH]c3c(c2c1)C[C@@]1(O)[C@H]2Cc4ccc(O)c5c4[C@@]1(CCN2CC1CC1)[C@H]3O5", "Ke": 27}
{"molecule": "Oc1ccc2c3c1O[C@H]1c4[nH]c5cc(F)ccc5c4C[C@@]4(O)[C@@H](C2)N(CC2CC2)CC[C@]314", "Ke": 4.4}
{"target": "Delta-type opioid receptor (Mus musculus) (UniProt P32300)", "assay": "Opioid receptor delta 1 antagonistic activity was measured by the displacement of DADLE in the mouse vas deferens at a concentration of 100 nM", "assay_type": "functional", "conditions": "not given", "summary_of_the_method": "(§3)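 Mouse vas deferens. Antagonist (nM, as stated on line) incubated with the preparation 15 min before testing. δ agonist [D-Ala2,D-Leu5]enkephalin.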"}
{"molecule": "Oc1ccc2[nH]c3c(c2c1)C[C@@]1(O)[C@H]2Cc4ccc(O)c5c4[C@@]1(CCN2CC1CC1)[C@H]3O5", "IC50 ratio": 4.7}
{"molecule": "Oc1ccc2c3c1O[C@H]1c4[nH]c5cc(F)ccc5c4C[C@@]4(O)[C@@H](C2)N(CC2CC2)CC[C@]314", "IC50 ratio": 24}
{"target": "Kappa-type opioid receptor (Cavia porcellus) (UniProt P41144)", "assay": "Opioid receptor kappa antagonistic activity was measured by the displacement of ethylketazocine in the guinea pig ileum at a concentration of 100 nM", "assay_type": "functional, tissue-based", "conditions": "not given", "summary_of_the_method": "as §2"}
{"molecule": "Oc1ccc2[nH]c3c(c2c1)C[C@@]1(O)[C@H]2Cc4ccc(O)c5c4[C@@]1(CCN2CC1CC1)[C@H]3O5", "IC50 ratio": 3.1}
{"molecule": "Oc1ccc2c3c1O[C@H]1c4[nH]c5cc(F)ccc5c4C[C@@]4(O)[C@@H](C2)N(CC2CC2)CC[C@]314", "IC50 ratio": 1.6}
{"target": "Opioid receptors; mu & delta (Homo sapiens) (UniProt P41143+P35372)", "sequence (P35372 whole entry, looked up)": "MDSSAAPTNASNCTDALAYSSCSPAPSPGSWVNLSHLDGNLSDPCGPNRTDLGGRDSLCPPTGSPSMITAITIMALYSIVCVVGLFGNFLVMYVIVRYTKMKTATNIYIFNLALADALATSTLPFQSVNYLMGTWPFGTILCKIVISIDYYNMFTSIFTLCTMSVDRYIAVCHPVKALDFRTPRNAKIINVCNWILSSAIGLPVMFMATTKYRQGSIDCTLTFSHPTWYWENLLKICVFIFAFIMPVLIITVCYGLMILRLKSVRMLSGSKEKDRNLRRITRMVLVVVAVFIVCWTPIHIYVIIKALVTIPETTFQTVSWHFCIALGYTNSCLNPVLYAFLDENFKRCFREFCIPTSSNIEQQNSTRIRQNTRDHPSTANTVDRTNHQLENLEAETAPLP", "sequence (P41143 whole entry, looked up)": "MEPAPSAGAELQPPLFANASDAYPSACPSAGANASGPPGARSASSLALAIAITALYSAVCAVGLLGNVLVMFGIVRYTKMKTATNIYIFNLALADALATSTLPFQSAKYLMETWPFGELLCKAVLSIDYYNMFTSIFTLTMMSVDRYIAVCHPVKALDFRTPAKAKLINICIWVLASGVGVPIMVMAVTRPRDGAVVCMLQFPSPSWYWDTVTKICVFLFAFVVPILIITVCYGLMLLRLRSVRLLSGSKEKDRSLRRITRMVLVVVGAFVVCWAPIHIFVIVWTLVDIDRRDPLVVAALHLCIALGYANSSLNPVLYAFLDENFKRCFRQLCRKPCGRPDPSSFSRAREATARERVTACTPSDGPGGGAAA", "assay": "Selectivity ratio was determined from Ke value of Opioid receptor mu 1 and Opioid receptor delta 1", "assay_type": "protein assay", "conditions": "Cavia porcellus", "summary_of_the_method": "(§4)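 Ratios of Ke values, μ/δ or κ/δ. Each Ke = [antagonist]/(IC50 ratio − 1). δ from DADLE in mouse vas deferens; μ (morphine) and κ (ethylketazocine) in guinea pig ileum. 15 min antagonist preincubation, n ≥ 3.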"}
{"molecule": "Oc1ccc2[nH]c3c(c2c1)C[C@@]1(O)[C@H]2Cc4ccc(O)c5c4[C@@]1(CCN2CC1CC1)[C@H]3O5", "Selectivity ratio": 0.7}
{"molecule": "Oc1ccc2c3c1O[C@H]1c4[nH]c5cc(F)ccc5c4C[C@@]4(O)[C@@H](C2)N(CC2CC2)CC[C@]314", "Selectivity ratio": "> 28"}
{"target": "Opioid receptors; delta & kappa (Homo sapiens) (UniProt P41145+P41143)", "sequence (P41143 whole entry, looked up)": "as above", "sequence (P41145 whole entry, looked up)": "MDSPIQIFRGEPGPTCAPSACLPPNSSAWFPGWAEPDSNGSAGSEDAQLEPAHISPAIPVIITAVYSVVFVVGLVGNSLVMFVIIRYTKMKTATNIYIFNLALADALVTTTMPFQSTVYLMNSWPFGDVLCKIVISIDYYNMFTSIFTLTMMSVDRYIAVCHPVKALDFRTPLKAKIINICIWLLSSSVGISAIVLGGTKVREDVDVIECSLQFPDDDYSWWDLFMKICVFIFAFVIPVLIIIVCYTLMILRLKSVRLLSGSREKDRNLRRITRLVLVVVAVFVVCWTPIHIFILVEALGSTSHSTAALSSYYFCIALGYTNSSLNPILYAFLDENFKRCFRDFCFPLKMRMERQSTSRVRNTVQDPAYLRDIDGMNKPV", "assay": "Selectivity ratio was determined from Ke value of Opioid receptor kappa 1 and Opioid receptor delta 1", "assay_type": "protein assay", "conditions": "Cavia porcellus", "summary_of_the_method": "as §4"}
{"molecule": "Oc1ccc2[nH]c3c(c2c1)C[C@@]1(O)[C@H]2Cc4ccc(O)c5c4[C@@]1(CCN2CC1CC1)[C@H]3O5", "Selectivity ratio": 1.8}
{"molecule": "Oc1ccc2c3c1O[C@H]1c4[nH]c5cc(F)ccc5c4C[C@@]4(O)[C@@H](C2)N(CC2CC2)CC[C@]314", "Selectivity ratio": "> 38"}
{"target": "Delta-type opioid receptor (Mus musculus) (UniProt P32300)", "assay": "Opioid receptor delta antagonistic activity was measured by the displacement of DADLE in the mouse vas deferens at a concentration of 100 nM", "assay_type": "functional", "conditions": "not given", "summary_of_the_method": "as §3"}
{"molecule": "Oc1ccc2[nH]c3c(c2c1)C[C@@]1(O)[C@H]2Cc4ccc(O)c5c4[C@@]1(CCN2CC1CC1)[C@H]3O5", "IC50 ratio": 4.7}
{"molecule": "Oc1ccc2c3c1O[C@H]1c4[nH]c5cc(F)ccc5c4C[C@@]4(O)[C@@H](C2)N(CC2CC2)CC[C@]314", "IC50 ratio": 24}
{"target": "Kappa-type opioid receptor (Cavia porcellus) (UniProt P41144)", "assay": "Antagonist potency was determined as the ratio of [antagonist] to (IC50 ratio-1) for Opioid receptor kappa 1", "assay_type": "functional", "conditions": "not given", "summary_of_the_method": "as §1", "units": {"Ke": "nM"}}
{"molecule": "Oc1ccc2[nH]c3c(c2c1)C[C@@]1(O)[C@H]2Cc4ccc(O)c5c4[C@@]1(CCN2CC1CC1)[C@H]3O5", "Ke": 48}
{"molecule": "Oc1ccc2c3c1O[C@H]1c4[nH]c5cc(F)ccc5c4C[C@@]4(O)[C@@H](C2)N(CC2CC2)CC[C@]314", "Ke": "> 167"}
{"target": "Mu-type opioid receptor (Cavia porcellus) (UniProt P97266)", "assay": "Opioid receptor mu 1 antagonistic activity was measured by the displacement of morphine in the guinea pig ileum at a concentration of 100 nM", "assay_type": "functional, tissue-based", "conditions": "not given", "summary_of_the_method": "as §2"}
{"molecule": "Oc1ccc2[nH]c3c(c2c1)C[C@@]1(O)[C@H]2Cc4ccc(O)c5c4[C@@]1(CCN2CC1CC1)[C@H]3O5", "IC50 ratio": 6.4}
{"molecule": "Oc1ccc2c3c1O[C@H]1c4[nH]c5cc(F)ccc5c4C[C@@]4(O)[C@@H](C2)N(CC2CC2)CC[C@]314", "IC50 ratio": 1.8}
{"target": "Mu-type opioid receptor (Cavia porcellus) (UniProt P97266)", "assay": "Opioid receptor mu antagonistic activity was measured by the displacement of morphine in the guinea pig ileum at a concentration of 100 nM", "assay_type": "functional, tissue-based", "conditions": "not given", "summary_of_the_method": "as §2"}
{"molecule": "Oc1ccc2[nH]c3c(c2c1)C[C@@]1(O)[C@H]2Cc4ccc(O)c5c4[C@@]1(CCN2CC1CC1)[C@H]3O5", "IC50 ratio": 6.4}
{"molecule": "Oc1ccc2c3c1O[C@H]1c4[nH]c5cc(F)ccc5c4C[C@@]4(O)[C@@H](C2)N(CC2CC2)CC[C@]314", "IC50 ratio": 1.8}
